Hits are enriched below; roughly 2.6% of the tested compounds scored in any of these assays.
esBAF inh: Bmi1 luciferase reporter increase in mESCs, primary screen, esBAF inhibitor project, mouse ES cells, Bmi1 luciferase knock-in, single point; reporter increase, % at 12.5 µM; 2% of 350,000 active; 24 h; 100% = twice the neutral-well signal; in the data active = activation above about 40%;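 also: a rise in the Bmi1 reporter signal indicates esBAF inhibition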
ASAP1 GAP inh: inhibitors of human ASAP1 ArfGAP activity, primary screen, biochemical, fluorescence polarization. Arf-GAP with SH3 domain, ANK repeat and PH domain-containing protein 1 (Homo sapiens), …. ASAP1-stimulated ARF1 GTP hydrolysis, GDP FP detection. inhibition, % at 16.5 µM. 0.19% of 360,000 active. AID 624377, 2012; in the data active = inhibition above about 25%
Target sequence (Q9ULH1 325-724 limits assumed): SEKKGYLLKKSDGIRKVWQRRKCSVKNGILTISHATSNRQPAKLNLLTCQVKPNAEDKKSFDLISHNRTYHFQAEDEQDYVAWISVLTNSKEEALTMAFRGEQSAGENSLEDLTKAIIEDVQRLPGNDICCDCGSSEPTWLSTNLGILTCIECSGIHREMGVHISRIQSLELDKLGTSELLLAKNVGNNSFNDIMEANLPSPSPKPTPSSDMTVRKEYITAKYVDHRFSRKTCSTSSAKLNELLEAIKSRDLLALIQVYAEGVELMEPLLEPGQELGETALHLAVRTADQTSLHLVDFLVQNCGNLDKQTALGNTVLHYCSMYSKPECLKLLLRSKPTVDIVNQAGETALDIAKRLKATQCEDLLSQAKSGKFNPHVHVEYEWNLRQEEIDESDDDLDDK
SMARCA2 activ: SMARCA2 (BRM) function activators, primary screen, cell-based, luminescence, high throughput; MG213 cells, MMTV-luciferase reporter, dexamethasone, overnight; activation, % at 9.1 µM; 1% of 370,000 active; AID 652017, 2013; in the data active = activation above about 7.8%
ARFGAP1 inhibitor: inhibitors of rat ARFGAP1 GAP activity, primary screen, biochemical, fluorescence polarization, GDP tracer; 0.26% of 360,000 active; inhibition, % at 16.5 µM; ADP-ribosylation factor GTPase-activating protein 1 (Rattus norvegicus), Q62848; Arfgap1-stimulated ARF1 GTP hydrolysis, GDP FP detection;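 active = inhibition above a per-plate limit, mean inhibition of low control wells plus 3 SD, cut at about 25% in these data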
Target sequence (Q62848 1-136 limits assumed): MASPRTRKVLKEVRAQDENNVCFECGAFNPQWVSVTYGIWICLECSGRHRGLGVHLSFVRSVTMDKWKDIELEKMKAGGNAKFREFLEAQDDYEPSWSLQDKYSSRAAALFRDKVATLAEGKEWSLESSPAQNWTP
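Material – truncated rat Arfgap1 GAP domain · Buffer or medium – HEPES-based buffer, pH 7.5 · Reagent – human ARF1(Δ1-17)-GTP substrate · Dosing – 16.5 µM single point, 1.26% DMSO · Schedule – GTP hydrolysis reaction 2 h at 25 °C · Technique – GDP detection by fluorescence polarization · Benchmarks – No-Arfgap1 wells (100%) versus DMSO full-reaction wells (0%) · Repeats – single replicate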
Large screens that a line does not name were inactive; ! = not active in a repeat.

CCC(=O)c1ccc(OCc2ccc(C#N)cc2)cc1	none (no result: esBAF inh)
O=c1c2cc(N3CCOCC3)ccc2[nH]c(=S)n1Cc1ccc(Cl)cc1	esBAF inh 54
O=C(Cc1cccs1)NCc1cccc(Cl)c1	esBAF inh 50
CC(=O)Nc1sc(NC(=O)c2ccc(Cl)cc2)nc1-c1cccs1	none (no result: esBAF inh)
O=[N+]([O-])c1ccc(N/N=C2\CC3CC=CC23)c([N+](=O)[O-])c1 (configuration not stated)	none (no result: esBAF inh)
CCc1noc(C)c1C(=O)NC1CCCc2c1cnn2-c1cc(C)cc(C)c1 (configuration not stated)	none
CO[C@@H](CN(C)S(=O)(=O)c1cccc(Cl)c1)[C@H](C)CN(C(=O)Nc1ccccc1F)[C@@H](C)CO	none (no result: ASAP1 GAP inh, SMARCA2 activ, ARFGAP1 inhibitor)
O=C(Nc1nnc(SCc2ccccc2)s1)C1=COCCO1	esBAF inh 67
COc1ccc(/C=C/C(=O)Nc2cccc(S(=O)(=O)NC3=NCCCCC3)c2)cc1	none
COc1ccc(NC(=O)Nc2cccc(C)n2)c(OC)c1	none
COc1ccccc1OCC(=O)N/N=C1\CCc2ccccc21	esBAF inh 46.2
COc1ccccc1C1CCN(c2ccc([N+](=O)[O-])c(OC)c2)CC1	esBAF inh 55
Cc1cc(OCc2cc(C(=O)N3CCCCCC3)no2)cc(C)c1Cl	esBAF inh 48
C[C@H]1CN([C@@H](C)CO)C(=O)c2cc(NS(=O)(=O)c3ccccc3)ccc2O[C@H]1CN(C)C(=O)Nc1ccc(C(F)(F)F)cc1	none (no result: ASAP1 GAP inh, SMARCA2 activ, ARFGAP1 inhibitor)
COc1ccc(-c2[nH]ncc2/C=N\NC(=O)c2cccs2)cc1OC	none (no result: esBAF inh)
O=[N+]([O-])c1ccccc1N/N=C\c1ccccc1Cl	esBAF inh 62.3
O=C(c1ccc2ccccc2c1)N1CCc2ccccc21	esBAF inh 64
CN1CCN(C(=O)c2ccccc2NC(=O)c2sc3ccccc3c2Cl)CC1	none
CC1CCN(C(=O)COC(=O)c2n[nH]c3ccccc23)CC1	esBAF inh 57.6
COCCN1C(=O)C(CC(=O)Nc2ccc(C(=O)O)cc2)SC1=Nc1ccccc1 (configuration not stated)	none (no result: esBAF inh)
O=C(Nc1ccc2c(c1)OCO2)N[C@H]1C=C[C@@H](CC(=O)N2CCN(c3ccccc3)CC2)O[C@@H]1CO	none (no result: ASAP1 GAP inh, SMARCA2 activ, ARFGAP1 inhibitor)
Cc1cc(/C=C(\C#N)C(=O)Nc2ccccc2)c(C)n1-c1ccc2c(c1)OCO2	none
C[C@@H]1CN([C@H](C)CO)C(=O)Cc2cc(NC(=O)Nc3ccc(F)cc3)ccc2O[C@@H]1CN(C)C	none (no result: ASAP1 GAP inh, SMARCA2 activ, ARFGAP1 inhibitor)
O=C(Nc1ccc(Cl)c(Cl)c1)Nc1ccccn1	esBAF inh 66.7
C[C@@H]1CCCCO[C@@H](CN(C)Cc2ccncc2)[C@H](C)CN([C@@H](C)CO)C(=O)c2cc(NC(=O)Nc3ccc4c(c3)OCO4)ccc2O1	esBAF inh 61.8 (no result: ASAP1 GAP inh, SMARCA2 activ, ARFGAP1 inhibitor)
COCCNC(=O)[C@@H]1[C@@H](CO)[C@@H]2Cn3c(ccc(C4=CCCCC4)c3=O)[C@H]1N2C(=O)C1CC1	none (no result: ASAP1 GAP inh, SMARCA2 activ, ARFGAP1 inhibitor)
Cc1ccsc1C(=O)NCCc1nnc2ccccn12	esBAF inh 56.0, SMARCA2 activ 7.8
CC(C)CC(c1nc2ccccc2[nH]1)n1c(-c2ccccc2Br)nc2ccccc21 (configuration not stated)	none
CCCC(=O)Nc1ccc2c(c1)C(=O)N(C)[C@H]1CC[C@@H](CC(=O)Nc3cn(C)nc3C)O[C@H]1CO2	none (no result: ASAP1 GAP inh, SMARCA2 activ, ARFGAP1 inhibitor)
CCCN(CC1CCCO1)C(=O)c1cc(COc2cccc(OC)c2)on1 (configuration not stated)	none (no result: esBAF inh)
CO[C@@H]1CN(C)C(=O)c2cc(NC(=O)c3cccc(F)c3)ccc2OC[C@H](C)N(CC2CC2)C[C@@H]1C	none (no result: ASAP1 GAP inh, SMARCA2 activ, ARFGAP1 inhibitor)
C[C@@H]1CN([C@@H](C)CO)C(=O)c2cccc(NS(=O)(=O)c3ccc(F)cc3)c2O[C@@H]1CN(C)C(=O)Nc1ccc2c(c1)OCO2	none (no result: ASAP1 GAP inh, SMARCA2 activ, ARFGAP1 inhibitor)
Cc1cccc(C(=O)Nc2sc3c(c2C(=O)O)CCCC3)c1	esBAF inh 71.9
Cc1ccc(C(=O)COC(=O)c2cccc([N+](=O)[O-])c2)s1	esBAF inh 46
Cc1ccc(N/C=C(/C#N)c2ccsc2)cc1	esBAF inh 68
CCOc1cccc(OCCOc2ccccc2[N+](=O)[O-])c1	esBAF inh 80
Nc1ccc(C(=O)OCc2nc3c(ccc4ccccc43)[nH]2)cc1	esBAF inh 78.8
Cc1ccccc1-c1noc(-c2cccs2)n1	esBAF inh 54.2
Cc1ccc(-c2nnc(-c3ccccc3Br)o2)cc1	none
O=C(COc1ccccc1Cl)N1CCc2ccccc21	esBAF inh 64
C=CCc1cccc(/C=N/NC(=O)c2ccccc2OC)c1O	esBAF inh 43.9
CN(C)c1ccc(NC(=S)NC(=O)/C=C/c2ccc(Cl)cc2)cc1	esBAF inh 45.7
Cc1nc(SCc2ccccc2)nc2c1CCC2	esBAF inh 100
CCCC(=O)Nc1nc2ccc(OCC)cc2s1	none
CCCc1ccc2oc(C(=O)N(Cc3ccncc3)CC3CCCO3)c(C)c2c1 (configuration not stated)	none
Cc1noc(C)c1-c1ccc(C(=O)NCc2ccco2)c2occc12	none
COc1cc(NC(=O)c2cc3nc(C)cc(C)n3n2)c(OC)cc1Cl	esBAF inh 52
C[C@H]1CN([C@@H](C)CO)S(=O)(=O)c2ccc(-c3ccc(C#N)cc3)cc2O[C@H]1CN(C)Cc1cccc(F)c1	none (no result: ASAP1 GAP inh, SMARCA2 activ, ARFGAP1 inhibitor)
O=C(Nc1cccc2nsnc12)c1cccs1	esBAF inh 46.8!
CC1CCCCC12NC(=O)N(CC(=O)NC(=O)Nc1ccc3c(c1)OCCO3)C2=O (configuration not stated)	esBAF inh 56.7
Cc1cnc(C(=O)Nc2ccc(N3CCCCC3)cc2)cn1	none (no result: esBAF inh)
COc1ccccc1CNC(=O)C[C@H]1CC[C@H](NC(=O)CC2CC2)[C@@H](CO)O1	none (no result: ASAP1 GAP inh, SMARCA2 activ, ARFGAP1 inhibitor)
O=C(NCC[C@@H]1CC[C@@H](NC(=O)c2ccccc2F)[C@H](CO)O1)c1cnccn1	none (no result: ASAP1 GAP inh, SMARCA2 activ, ARFGAP1 inhibitor)
N/C(=N\OC(=O)c1cccnc1)c1ccccc1Cl	esBAF inh 74.0

Screening results from PubChem BioAssay.
